Measured values from paper PMC6528641 (ChemistryOpen, 2019).

Key:
[1] = biological target: AChE (Electrophorus electricus, UniProt O42275); assay: AChE inhibitory assay; assay type: biochemical, Electroporus electricus
[2] = biological target: BuChE (Bos taurus, UniProt P32749); assay: BuChE inhibitory assay; assay type: biochemical, bovine
[3] = test system: human neuroblastoma SH‐SY5Y cells; assay: Neurotoxicity assay, cell viability by Neutral Red method; assay type: cell-based; conditions: SH‐SY5Y cells
In short: (§1)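 SH-SY5Y cells (passages 18–23) in DMEM with 5% FBS were seeded at 2×10^4 cells/well and grown 24 h at 37 °C, 5% CO2. Test compound came from a 1×10−2 M DMSO stock, freshly diluted in medium, and was applied for 24 h. Controls were medium alone and 120 mM K+ (death). Cells were PBS-washed, given neutral red for 3 h at 37 °C, extracted 20 min with acidified ethanol, and read at A540.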

[4] = as above; assay type: cell-based, human; conditions: human, SH-SY5Y neuroblastoma cells
In short: as §1

Sequence of BuChE (P32749 29-602): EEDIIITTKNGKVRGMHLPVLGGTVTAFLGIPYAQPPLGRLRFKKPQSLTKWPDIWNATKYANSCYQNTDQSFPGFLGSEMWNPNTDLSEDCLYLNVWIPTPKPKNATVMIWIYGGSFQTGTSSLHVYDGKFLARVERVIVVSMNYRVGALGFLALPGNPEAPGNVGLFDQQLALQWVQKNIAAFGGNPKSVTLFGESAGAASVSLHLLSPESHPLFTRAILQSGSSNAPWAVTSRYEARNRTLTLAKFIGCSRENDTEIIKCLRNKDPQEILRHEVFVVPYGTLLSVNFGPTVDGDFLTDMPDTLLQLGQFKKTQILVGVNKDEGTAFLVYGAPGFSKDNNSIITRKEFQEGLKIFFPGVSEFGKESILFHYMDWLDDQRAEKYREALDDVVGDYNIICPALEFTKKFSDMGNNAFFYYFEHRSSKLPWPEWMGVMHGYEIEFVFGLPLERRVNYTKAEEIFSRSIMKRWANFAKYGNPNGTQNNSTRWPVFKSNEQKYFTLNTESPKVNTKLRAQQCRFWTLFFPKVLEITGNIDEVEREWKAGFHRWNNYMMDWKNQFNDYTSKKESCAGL
Sequence of AChE (O42275 24-633): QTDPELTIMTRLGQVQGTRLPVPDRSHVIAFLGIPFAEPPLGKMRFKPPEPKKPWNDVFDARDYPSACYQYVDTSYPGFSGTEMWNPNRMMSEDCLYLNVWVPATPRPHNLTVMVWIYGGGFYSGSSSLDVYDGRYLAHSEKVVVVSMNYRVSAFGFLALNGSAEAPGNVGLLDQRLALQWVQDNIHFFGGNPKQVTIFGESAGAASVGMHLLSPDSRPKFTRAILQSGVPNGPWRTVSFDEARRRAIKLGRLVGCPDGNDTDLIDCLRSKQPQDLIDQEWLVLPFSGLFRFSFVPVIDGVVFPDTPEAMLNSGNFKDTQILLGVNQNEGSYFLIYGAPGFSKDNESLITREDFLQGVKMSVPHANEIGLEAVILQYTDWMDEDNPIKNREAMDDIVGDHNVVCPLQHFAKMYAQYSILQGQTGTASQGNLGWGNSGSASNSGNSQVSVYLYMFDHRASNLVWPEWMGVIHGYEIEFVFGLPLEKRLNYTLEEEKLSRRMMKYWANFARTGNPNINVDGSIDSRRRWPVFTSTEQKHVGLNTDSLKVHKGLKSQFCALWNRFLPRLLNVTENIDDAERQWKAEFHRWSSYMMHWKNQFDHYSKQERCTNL

| Compound | IC50 [1] | IC50 [2] | Cytotoxicity (in words) [3] | IC50 at 24 h [4] | viability at 24 h, 10 µM [4] | viability at 24 h, 1 mM [4] |
| --- | --- | --- | --- | --- | --- | --- |
| O=CNC1CC(c2ccccc2)Nc2c1ccc1cccnc21 (stereo not drawn) [4 a, N‐(2‐phenyl‐1,2,3,4‐tetrahydro‐1,10‐phenanthroline‐4‐yl) formamide] | > 500 µM | – | – | – | – | – |
| O=CNC1CC(c2ccccn2)Nc2c1ccc1cccnc21 (stereo not drawn) [4 b, N‐(2‐(pyridin‐2‐yl)‐1,2,3,4‐tetrahydro‐1,10‐phenanthroline‐4‐yl) formamide] | 143.66 ± 0.02 µM | 152.99 ± 0.01 µM | – | – | – | – |
| O=CNC1CC(c2cccnc2)Nc2c1ccc1cccnc21 (stereo not drawn) [4 c, N‐(2‐(pyridin‐3‐yl)‐1,2,3,4‐tetrahydro‐1,10‐phenanthroline‐4‐yl) formamide] | 140.2 ± 0.02 µM | – | – | – | – | – |
| O=CNC1CC(c2ccncc2)Nc2c1ccc1cccnc21 (stereo not drawn) [4 d, N‐(2‐(pyridin‐4‐yl)1,2,3,4‐tetrahydro‐1,10‐phenanthroline‐4‐yl) formamide] | 63.63 ± 0.01 µM | 138.63 ± 0.01 µM | non‐cytoxicity | 5500 µM | 132 ± 25.6% | 102 ± 18.9% |
| COc1ccc(C2CC(NC=O)c3ccc4cccnc4c3N2)cc1 (stereo not drawn) [4 e, N‐(2‐(4‐methoxyphenyl)‐1,2,3,4‐tetrahydro‐1,10‐phenanthroline‐4‐yl) formamide] | 362.11 ± 0.03 µM | – | – | 3700 µM | 119 ± 6.4% | 78.5 ± 12.5% |
| O=CNC1CC(c2ccc([N+](=O)[O-])cc2)Nc2c1ccc1cccnc21 (stereo not drawn) [4 g, N‐(2‐(4‐nitrophenyl)‐1,2,3,4‐tetrahydro‐1,10‐phenanthroline‐4‐yl) formamide] | 96.52 ± 0.01 µM | – | non‐cytoxicity | 300 µM | 116 ± 5% | 21.9 ± 3.9% |
| Nc1cccc2cccnc12 [8‐amino‐quinoline, reference compound] | 171.56 ± 0.01 µM | 195.08 ± 0.02 µM | – | – | – | – |
